Measured values as given in ChEMBL document CHEMBL3272071, “Chemistry and biological activities of N,N-dimethylaminoethyl acrylate, a choline acetyltransferase inhibitor” (J Med Chem, 1976).
Active and inactive are the calls of the source. The rule behind the calls is not given here.

Key:
[1] = molecular target: T1, Choline O-acetyltransferase (Rattus norvegicus) (UniProt P32738); assay: Uncompetitive inhibition of Holtzman rat brain choline acetyltransferase using choline as substrate at 1 mM incubated 20 mins prior to substrate addition measured after 30 mins by LB plot using liquid scintillation counting analysis
T1 sequence (whole entry): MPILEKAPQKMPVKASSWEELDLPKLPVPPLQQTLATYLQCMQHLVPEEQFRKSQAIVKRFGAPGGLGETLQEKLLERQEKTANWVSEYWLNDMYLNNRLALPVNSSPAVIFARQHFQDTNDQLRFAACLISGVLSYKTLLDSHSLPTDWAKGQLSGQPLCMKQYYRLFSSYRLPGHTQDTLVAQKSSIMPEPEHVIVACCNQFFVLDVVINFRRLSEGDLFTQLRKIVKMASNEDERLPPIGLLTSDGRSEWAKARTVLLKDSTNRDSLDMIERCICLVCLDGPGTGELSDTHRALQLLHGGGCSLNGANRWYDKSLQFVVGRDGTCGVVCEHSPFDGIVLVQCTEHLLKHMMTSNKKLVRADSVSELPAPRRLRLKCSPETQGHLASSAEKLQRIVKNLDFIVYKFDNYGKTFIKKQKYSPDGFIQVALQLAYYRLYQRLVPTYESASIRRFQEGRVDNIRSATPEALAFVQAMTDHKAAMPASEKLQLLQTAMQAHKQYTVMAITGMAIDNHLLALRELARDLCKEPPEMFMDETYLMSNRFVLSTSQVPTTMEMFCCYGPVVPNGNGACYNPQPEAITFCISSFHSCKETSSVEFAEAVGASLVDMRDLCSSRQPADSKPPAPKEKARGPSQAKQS

Lithobates pipiens [2] = assay: Inhibition of choline acetyltransferase in frog sciatic nerve-gastrocnemius muscle assessed as blockade of electrically stimulated muscle contraction at 10^-3 M incubated for 3 hrs followed by compound washout; type: tissue-based
Summary of the method: (§1)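 Rana pipiens sciatic nerve-gastrocnemius (20-25 g frogs) in frog Ringer, 25°C, 95% O2/5% CO2. Nerve stimulated at 7 V, 0.5 ms, 250 Hz for 0.1 s every 10 s. Isometric contractions recorded, with washout after 10^-3 M exposure. ED50 with 95% confidence limits by Litchfield-Wilcoxon, N=16.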

[3] = molecular target: T1, Choline O-acetyltransferase (Rattus norvegicus); assay: Uncompetitive inhibition of Holtzman rat brain choline acetyltransferase using acetyl-CoA as substrate at 0.2 mM incubated 20 mins prior to substrate addition measured after 30 mins by LB plot using liquid scintillation counting analysis
[4] = Stability in Me2SO-d6 by NMR spectroscopy; type: physicochemical
Acetylcholinesterase = Acetylcholinesterase (Homo sapiens, UniProt P22303); assay: Stability of the compound assessed as acetylcholinesterase (unknown origin)-mediated hydrolysis at 5 X 10^-3 M; type: ADME; details: 5000 µM
Summary of the method: (§2)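 Enzymatic hydrolysis at 5 mM compound in barbital buffer at 25°C for 20 min, pH 7.3-7.6. AChE at 0.083 U/ml or BuChE at 0.017 U/ml. Ester cleavage followed as pH change calibrated against acrylic acid. Mean ± SEM of three experiments.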

[5] = Stability of the compound assessed as autohydrolysis at 5 X 10^-3 M at pH 7.4; type: physicochemical; details: buffer, pH 7.4, 5000 µM
Summary of the method: (§3)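 Autohydrolysis run at 25°C for 20 min in barbital buffer (1.5 mM sodium barbital, 0.3 mM KH2PO4, 150 mM NaCl), pH adjusted to give 7.3-7.6. Compound at 5.0 mM final, no enzyme. pH change tracked against an acrylic acid titration standard curve. Mean ± SEM, three experiments.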

Lithobates pipiens [6] = assay: Inhibition of choline acetyltransferase in frog sciatic nerve-gastrocnemius muscle assessed as blockade of electrically stimulated muscle contraction after 3 hrs; type: tissue-based; summary of the method: as §1
[7] = molecular target: T1, Choline O-acetyltransferase (Rattus norvegicus); assay: Reversible inhibition of Holtzman rat brain choline acetyltransferase using [1-14C-acetyl]-CoA as substrate at 5 X 10^-4 M incubated 20 mins prior to substrate addition measured after 30 mins by liquid scintillation counting analysis
Summary of the method: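 Reversibility test at 5 × 10^-4 M inhibitor with enzyme varied from 10 to 30 mg acetone powder per ml. Rat brain extract preincubated 20 min at 37°C, then [14C]acetyl-CoA radioassay for 30 min with scintillation counting. Mean of three experiments ± SEM.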

[8] = Half life of the compound auto-hydrolysis at 5 X 10^-3 M at pH 7.4; type: physicochemical; details: buffer; summary of the method: as §3
[9] = molecular target: T1, Choline O-acetyltransferase (Rattus norvegicus); assay: Inhibition of Holtzman rat brain choline acetyltransferase using [1-14C-acetyl]-CoA as substrate at 1 mM treated with buffered solution at pH 7.4 for 3 to 60 mins prior to enzyme addition followed by 20 mins incubation prior to substrate addition […] by liquid scintillation counting analysis
[10] = Stability in D2O by NMR spectroscopy; type: physicochemical
Summary of the method: (§4)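 NMR spectra taken in D2O every 3 min for 1 hr. pH stayed at 9.0 (±0.5) throughout.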

Cholinesterase = Cholinesterase (Homo sapiens, UniProt P06276); assay: Stability of the compound assessed as butyrylcholine esterase (unknown origin)-mediated hydrolysis at 5 X 10^-3 M; type: ADME; details: 5000 µM; summary of the method: as §2
[11] = Stability in D2O assessed every 4 mins for 1 hr by NMR spectroscopy; type: physicochemical
[12] = Dissociation constant, pKa of the compound; type: physicochemical
[13] = Stability in aqueous medium by NMR spectroscopy; type: physicochemical; details: buffer; summary of the method: as §4
[14] = Stability in chloroform-d by NMR spectroscopy; type: physicochemical
Cavia porcellus = species: Cavia porcellus; assay: Inhibition of choline acetyltransferase in guinea pig ileum assessed as blockade of electrically stimulated muscle contraction after 3 hrs; type: tissue-based
Summary of the method: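 Guinea pig ileum on coaxial electrode in Tyrode solution, 37°C, 95% O2/5% CO2. Transmural stimulation: monophasic square pulses, 40 V supramaximal, 10 Hz, 0.5 ms, 1 s every 10 s. Contraction blockade gave ED50 with 95% confidence limits by Litchfield-Wilcoxon, N=20.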

[15] = molecular target: T2, Choline O-acetyltransferase (Rattus norvegicus, UniProt P32738); assay: Inhibition of Holtzman rat brain choline acetyltransferase using [1-14C-acetyl]-CoA as substrate incubated 20 mins prior to substrate addition measured after 30 mins by liquid scintillation counting analysis; details: read-out: I50
T2 sequence (P32738 whole entry): T1 sequence (whole entry)
Summary of the method: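 ChAc extracted from Holtzman rat brain acetone powder in ice-cold pH 7.0 phosphate medium (NaCl, EDTA, cysteine, BSA), 9000 g supernatant. Extract preincubated with inhibitor 20 min at 37°C in pH 7.0 phosphate buffer with 150 mM NaCl, 0.05 mM neostigmine, 50 mM choline. Then [1-14C-acetyl]-CoA at 0.065 mM final, 30 min at 37°C. Acetylated product by sequential anion/cation exchange and scintillation counting.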

[16] = molecular target: T1, Choline O-acetyltransferase (Rattus norvegicus); assay: Inhibition of Holtzman rat brain choline acetyltransferase using [1-14C-acetyl]-CoA as substrate at 1 mM incubated in un-buffered water for 24 hrs by liquid scintillation counting analysis
Summary of the method: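 Hydration product made by keeping compound in unbuffered water for 24 hr, then run at 1.0 mM in the standard rat brain ChAc radioassay: 20 min preincubation at 37°C, 0.065 mM [1-14C-acetyl]-CoA, 30 min, ion-exchange then scintillation counting.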

[17] = molecular target: T2, Choline O-acetyltransferase; assay: Inhibition of Holtzman rat brain choline acetyltransferase using [1-14C-acetyl]-CoA as substrate at 1 mM incubated 20 mins prior to substrate addition measured after 30 mins by liquid scintillation counting analysis; details: read-out: I50

Sequence of Cholinesterase (P06276 whole entry): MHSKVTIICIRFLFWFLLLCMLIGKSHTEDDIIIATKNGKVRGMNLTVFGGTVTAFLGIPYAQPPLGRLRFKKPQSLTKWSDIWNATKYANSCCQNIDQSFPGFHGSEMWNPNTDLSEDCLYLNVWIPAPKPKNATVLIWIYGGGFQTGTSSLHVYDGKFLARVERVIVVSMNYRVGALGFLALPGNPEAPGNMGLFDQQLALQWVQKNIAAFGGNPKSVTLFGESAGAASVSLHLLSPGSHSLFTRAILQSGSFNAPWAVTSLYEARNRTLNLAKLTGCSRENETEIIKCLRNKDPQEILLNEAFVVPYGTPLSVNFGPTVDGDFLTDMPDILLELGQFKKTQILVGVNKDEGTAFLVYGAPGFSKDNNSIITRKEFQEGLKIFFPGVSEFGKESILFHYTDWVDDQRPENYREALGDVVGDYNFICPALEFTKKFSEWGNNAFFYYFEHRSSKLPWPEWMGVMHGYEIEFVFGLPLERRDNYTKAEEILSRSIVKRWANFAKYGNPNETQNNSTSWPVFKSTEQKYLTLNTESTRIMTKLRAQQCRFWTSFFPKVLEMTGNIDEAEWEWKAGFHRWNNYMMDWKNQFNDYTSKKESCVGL
Sequence of Acetylcholinesterase (P22303 whole entry): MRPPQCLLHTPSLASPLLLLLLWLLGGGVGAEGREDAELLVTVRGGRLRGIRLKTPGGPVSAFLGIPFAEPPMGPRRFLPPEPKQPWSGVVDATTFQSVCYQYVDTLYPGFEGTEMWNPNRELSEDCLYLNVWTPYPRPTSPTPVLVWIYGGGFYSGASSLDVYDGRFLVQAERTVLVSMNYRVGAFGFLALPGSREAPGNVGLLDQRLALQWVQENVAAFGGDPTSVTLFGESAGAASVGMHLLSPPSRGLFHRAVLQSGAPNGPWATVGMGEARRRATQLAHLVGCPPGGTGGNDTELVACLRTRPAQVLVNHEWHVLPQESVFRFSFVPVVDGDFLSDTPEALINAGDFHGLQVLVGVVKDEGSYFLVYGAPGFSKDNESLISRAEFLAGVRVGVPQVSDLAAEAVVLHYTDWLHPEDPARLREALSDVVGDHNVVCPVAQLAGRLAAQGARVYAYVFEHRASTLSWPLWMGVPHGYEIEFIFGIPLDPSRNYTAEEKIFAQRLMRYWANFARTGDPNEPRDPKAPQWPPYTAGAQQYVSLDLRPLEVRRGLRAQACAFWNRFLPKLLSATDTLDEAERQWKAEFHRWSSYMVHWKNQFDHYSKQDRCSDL

C=CC(=O)OCCN(C)C
inhibition [1]: Active
inhibition (Lithobates pipiens [2]): Active
inhibition [3]: Active
Stability [4]: Stable
Drug degradation (Acetylcholinesterase): 0.07 ×10⁻⁸ mol/min
Drug degradation [5]: 1.75 ×10⁻⁸ mol/min
ED50 (Lithobates pipiens [6]): 5.05 ×10⁻⁴ M
inhibition [7]: Active
half-life at 5000 µM [8]: 24 h
inhibition [9]: Active
Stability [10]: Stable
Drug degradation (Cholinesterase): 0.06 ×10⁻⁸ mol/min
Stability [11]: Stable
pKa [12]: 8.6
Stability [13]: Unstable
Stability [14]: Stable
ED50 (Cavia porcellus): 1.21 ×10⁻⁴ M
IC50 [15]: 502 µM
inhibition [16]: inactive

C=CC(=O)O [ACRYLIC ACID]
IC50 [17]: < 200 µM

CC(=O)OCC[N+](C)(C)C [ACETYLCHOLINE]
Drug degradation (Acetylcholinesterase): 1.46 ×10⁻⁸ mol/min
Drug degradation [5]: 1.75 ×10⁻⁸ mol/min
Drug degradation (Cholinesterase): 6.57 ×10⁻⁸ mol/min
